Here are results for 3 compounds from paper PMC6568317 (ACS chemical biology, 2017).

The target in experiment [1] is T1, Saccharomyces cerevisiae adenine phosphoribosyltransferase (ScAPRT) (Saccharomyces cerevisiae, UniProt P49435).
T1 sequence (P49435 1-187): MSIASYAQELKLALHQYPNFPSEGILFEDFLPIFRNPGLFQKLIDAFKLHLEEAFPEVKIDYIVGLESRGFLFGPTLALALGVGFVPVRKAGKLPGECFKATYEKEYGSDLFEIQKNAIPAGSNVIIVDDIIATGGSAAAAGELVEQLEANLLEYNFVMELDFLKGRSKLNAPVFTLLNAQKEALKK
The experiment in a line: ScAPRT inhibition assay. In kind it is biochemical.

Experiment [2] deals with T2, Plasmodium falciparum orotate phosphoribosyltransferase (PfOPRT) (Plasmodium falciparum, UniProt Q8I3Y0).
T2 sequence (Q8I3Y0 1-281): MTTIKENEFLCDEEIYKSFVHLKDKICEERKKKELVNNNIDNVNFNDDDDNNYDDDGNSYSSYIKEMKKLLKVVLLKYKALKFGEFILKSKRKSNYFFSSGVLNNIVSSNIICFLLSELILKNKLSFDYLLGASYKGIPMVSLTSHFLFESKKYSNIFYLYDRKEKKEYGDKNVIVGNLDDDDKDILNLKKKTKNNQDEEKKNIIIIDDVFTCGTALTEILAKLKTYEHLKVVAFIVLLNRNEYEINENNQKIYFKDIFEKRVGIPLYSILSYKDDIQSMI
The experiment in a line: PfOPRT inhibition assay. In kind it is biochemical.

Experiment [3] addresses T3, human orotate phosphoribosyltransferase (HsOPRT) (Homo sapiens, UniProt P11172).
T3 sequence (P11172 1-214 limits assumed): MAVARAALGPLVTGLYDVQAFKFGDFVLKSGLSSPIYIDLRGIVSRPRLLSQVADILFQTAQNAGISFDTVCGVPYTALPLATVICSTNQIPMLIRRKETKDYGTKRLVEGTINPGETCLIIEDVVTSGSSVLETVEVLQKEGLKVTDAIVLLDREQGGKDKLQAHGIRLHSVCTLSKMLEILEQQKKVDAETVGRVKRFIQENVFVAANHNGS
In words: HsOPRT inhibition assay. In kind it is biochemical. To be noted: for inhibition of HsOPRT: at D-DIAB or L-DIAB concentrations of 200 μM. The method in brief:
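Human OPRT, 200 nM, at 25 °C in 50 mM Tris-HCl pH 8.0 with 5 mM MgCl₂. Substrates are 500 μM orotidine 5′-monophosphate and 1 mM pyrophosphate, with bis-phosphate iminoaltritol test compound present. Reaction followed by absorbance at 266 nm. Ki derived from initial rates measured in triplicate.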

The target of experiment [4] is T1, Saccharomyces cerevisiae adenine phosphoribosyltransferase (ScAPRT). To be noted: read-out: KM for PRPP (ScAPRT); previously reported substrate KM; cited from earlier work.

A value given as a limit tells only on which side of the number the result lay.

As usually defined, the Ki is the equilibrium dissociation constant of an inhibitor or competing ligand from its target. `O=P(O)(O)OC[C@H]1N[C@H](COP(=O)(O)O)[C@@H](O)[C@H]1O` (stereo in doubt) [L-DIAB, L-2,5-dideoxy-2,5-imino-altritol 1,6-bisphosphate]: the Ki was 14.9 ± 2.9 µM in experiment [1], 103 ± 17 µM in experiment [2] and > 200 µM in experiment [3]. In addition, in experiment [3], the “inhibition of HsOPRT” value is “no apparent inhibition”.
As to `O=P(O)(O)OC[C@H]1N[C@H](COP(=O)(O)O)[C@@H](O)[C@@H]1O` [D-DIAB, D-2,5-dideoxy-2,5-imino-altritol 1,6-bisphosphate], the “selectivity for D-DIAB over L-DIAB in PfOPRT inhibition” value in experiment [2] (ratio of Ki values, Table 1) was 3 fold. Moreover, the “inhibition of HsOPRT” value in experiment [3] is “no apparent inhibition”.
The Km is the substrate concentration at which the rate is half of its maximum. Regarding `O=P(O)(O)OC[C@H]1O[C@H](OP(=O)(O)OP(=O)(O)O)[C@H](O)[C@@H]1O` [PRPP, 5-phospho-α-D-ribosyl 1-pyrophosphate], the Michaelis-Menten constant (Km) in experiment [4] is 20 µM.
